# Screens (PubChem BioAssay)
# The list is not random: actives were taken first. Their share in the collection is about 3.9%.
# UPR CHOP act – activators of apoptotic arm of unfolded protein response (CHOP) | CHO-CHOP luciferase reporter, UPR activation, luminescence; percent of tunicamycin response over DMSO baseline | activation, % at 10 µM | 330,000 tested, 0.34% active | AID 449763;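 active = at 10 µM dose, activation of 40% or more, normalized to positive control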;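 also: 100% = tunicamycin at 10 µg/mL and 0% = DMSO alone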
#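 System: CHO CHOP reporter cells. Amount: 500 cells per well. Buffer or medium: F12 medium, 10% FBS. Compound dosing: one dose, 10 µM in 0.5% DMSO. Incubation: 6 h compound exposure at 37 °C after overnight seeding. Technique: Steady-Glo luciferase luminescence. Benchmarks: tunicamycin and DMSO controls.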
# TIM10 inh – inhibits growth of TIM10 yeast strain | 330,000 tested, 1.4% active | AID 463195 | inhibition, % at 10 µM | S. cerevisiae TIM10 strain growth, BacTiter-Glo luminescence, 24 h;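 active = inhibition of 40% or more at the single tested concentration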;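 also: wild-type TIM10 isogenic control strain grown at permissive 25 °C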
# UPR XBP1 act – activators of adaptive arm of unfolded protein response (XBP1) | CHO-XBP1 luciferase reporter, IRE1-XBP1 UPR activation, luminescence; percent of tunicamycin response, DMSO as zero | activation, % at 20 µM | 330,000 tested, 0.33% active | AID 463104;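 active = versus positive control, 20 µM dose yields 30% or more activation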;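 also: 100% = tunicamycin at 10 µg/mL and 0% = DMSO only wells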
#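 Assay system: IRE1-XBP1 luciferase reporter CHO line. Input: 1000 cells/well. Buffer or medium: F12 with 10% serum. Doses: 20 µM, 1% DMSO. Times: overnight seeding at 37 °C, 6 h compound treatment at 37 °C. Technique: Steady-Glo luciferase glow luminescence, 10 min after reagent addition.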
# tim23-1 inh – tim23-1 yeast growth inhibition. S. cerevisiae tim23-1 growth, BacTiter-Glo luminescence, 24 h. inhibition, % at 20 µM. 330,000 tested, 1.3% active. AID 463212;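 active = growth inhibition of the mutant yeast at or above 50%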;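 also: temperature-sensitive mutant grown at 25 °C; plate controls were DMSO-treated mutant yeast for no effect and medium wells lacking yeast for full effect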
# tim10-1 inh – tim10-1 yeast growth inhibition; S. cerevisiae tim10-1 ts strain growth, BacTiter-Glo, 24 h; inhibition, % at 20 µM; 330,000 tested, 2.2% active; AID 463190;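 active = inhibition of at least 40%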;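 also: mutant grown at 25 °C; 0% = DMSO wells with yeast and 100% = wells holding no yeast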
# tim10-1 confirm – confirmation of tim10-1 mutant yeast growth inhibitors; inhibition, % at 20 µM; S. cerevisiae tim10-1 ts strain growth, BacTiter-Glo, 24 h; shares compounds with tim10-1 inh; 7,400 tested, 56% active; AID 463213;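 active = inhibition of yeast growth at or above a set limit in either of two repeat tests at 20 µM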;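 also: tim10-1 mutant grown at permissive 25 °C to find synthetic lethal compounds; 0% = DMSO yeast wells and 100% = medium wells without yeast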
# The depositor's hits bear a star; · = not tested or not shown.
SMILES,UPR CHOP act,TIM10 inh,UPR XBP1 act,tim23-1 inh,tim10-1 inh,tim10-1 confirm
O=C(CNc1ccc2ccccc2c1)N/N=C/c1ccc([N+](=O)[O-])o1,-1,33,-2,38,47*,41*
Cc1ccc(NC(=O)c2ccc([N+](=O)[O-])o2)c(C)c1,2,40,-5,49,40*,53*
Cc1oc2c(C)c3oc(=O)c4c(c3cc2c1C)CCCC4,-1,27,4,36,54*,55*
O=C1CCCCC1Sc1nnc(Cc2cccs2)n1CCc1ccccc1 (configuration not stated),-2,17,-3,14,45*,24
COc1ccc(C2=NOC(Cn3nc(C(=O)NCc4cccc(C(F)(F)F)c4)cc3-c3ccccc3)C2)cc1 (configuration not stated),4,-21,-2,13,-37,·
O=C(Cc1ccc(Cl)c(Cl)c1)NNC(=S)NCC1CCCO1 (configuration not stated),-2,9,2,-5,0,·
CNc1c(NC(=O)C2CCC(C)CC2)c(=O)oc2ccccc12 (configuration not stated),1,-15,2,4,16,·
O=C(c1ccco1)N1CCN=C1SCc1ccc(F)cc1,-1,6,-3,0,5,·
O=C1NC(=O)/C(=C\c2ccccc2Oc2ccc(F)c(F)c2)S1,0,19,-4,28,45*,32*
COc1ccc2cc(C)c3nnc(SCc4cccnc4)n3c2c1,3,28,2,29,41*,34*
O=C(Nc1ccc2oc(-c3ccccc3Cl)nc2c1)c1ncn[nH]1,8,2,8,15,-9,·
Cc1ccc(C23CC4CC(CC(C(N)=O)(C4)C2)C3)cc1,3,8,2,39,21,·
Cc1nc(N2CCN(c3ccccn3)CC2)c2c(C)c(C(=O)Nc3c(F)cc(F)cc3Br)sc2n1,9,7,-2,27,40*,15
Cc1sc2ncnc(SCC(=O)N3CCC(c4noc5ccc(F)cc45)CC3)c2c1C,0,6,2,-34,50*,3
Cc1ccccc1NC(=O)CCS(=O)(=O)c1ccc(Br)s1,-1,3,-1,12,-3,·
Cc1cccc(/C(N)=N/OC(=O)COc2ccc(Cl)cc2)c1,-1,21,2,27,50*,46*
CCOc1ccc(Nc2ncnc3c2cnn3Cc2ccccc2)cc1,-1,25,6,38,41*,37*
N#Cc1nc(-c2ccccc2Cl)oc1NCc1ccco1,1,-4,3,42,40*,29
N/C(=N\OC(=O)c1cccc([N+](=O)[O-])c1)c1ccccn1,4,31,-4,23,42*,12
O=C(C[C@H]1C/C=C\CC[C@H](Cc2ccc(F)cc2)C(=O)OC[C@H]2CCCN2C1=O)N[C@@H](CO)Cc1ccccc1,3,2,-1,23,14,·
O=C(CCNC(=O)c1ccccc1Cl)Nc1nc(-c2ccccc2Cl)cs1,5,1,5,28,40*,20
O=C(NCCO)c1cc2c([nH]c3ccccc32)c(-c2ccccc2)n1,3,15,7,23,43*,14
CC(=O)Nc1ccc(NC(=O)c2ccc(Cn3cc(Cl)cn3)cc2)cc1,-1,10,-4,10,10,·
Cc1cc(NC(=O)c2c(F)cccc2Cl)n(-c2nc3ccccc3[nH]2)n1,-2,1,0,37,40*,30
COc1ccc(C(CC(=O)c2ccccc2)CC(=O)c2ccccc2)cc1,-2,22,3,32,11,·
CCc1nn(C(C)C(=O)NC2CCCCCC2)c(=O)c2cc3occc3n12 (configuration not stated),1,4,-4,34,41*,-7
COC(=O)c1ccc(CNC(=O)Cn2cnc3c(OCc4ccccc4)ncnc32)cc1,2,-2,-1,8,0,·
